Data as given in ChEMBL document CHEMBL4513216, “Probing the Open Global Health Chemical Diversity Library for Multistage-Active Starting Points for Next-Generation Antimalarials” (ACS Infect Dis, 2020).

Assay: Toxicity liver stage against HepG2, at 10uM
Format: cell-based
Design: test concentration 10 uM, cell line HepG2-A16-CD81EGFP
Details: human, HepG2-A16-CD81EGFP cells; read-out: INHIBITION
Method in brief: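 Uninfected HepG2-A16-CD81EGFP cells, 3 × 10^3 per well, 1536-well, plated on prespotted compound at 10 μM final, parasite-free screening media added to match infected plates; puromycin 10 μM positive, DMSO 0.5% negative; run in parallel with 48 h PbLuc assay at 37 °C, 5% CO2; viability by CellTiter-Glo luminescence, normalized to controls.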

Cc1ccc(CNC2(Cc3cc(C(C)(C)O)on3)COC2)o1
cytotoxicity at 10 µM: -1.18%

Cc1ccc(-n2nc(C)c3c(C)cc(OCC(=O)NC(C)C)nc32)cc1
cytotoxicity at 10 µM: -3.61%

COc1c(C(=O)N2CCOCC2)cnc2c1c(C)nn2C
cytotoxicity at 10 µM: 1.64%

CNC(=O)CN1C(=O)CCC12CCCN(CCc1ccccc1)C2 (centres undefined)
cytotoxicity at 10 µM: 1.35%

CC(=O)N1CCCC2(CCN(c3ccccc3)C2=O)C1 (centres undefined)
cytotoxicity at 10 µM: 1.91%

Cc1cc(C(=O)N2CC[C@@H](O)[C@@H]2Cc2ccccc2)no1
cytotoxicity at 10 µM: -1.36%

CCN1CCC2(COCc3c(C)nc(N(C)C)nc32)C1 (centres undefined)
cytotoxicity at 10 µM: 5.76%

CCn1c(SCC(=O)N2CCOCC2)nc2cc(C)[nH]c2c1=O
cytotoxicity at 10 µM: 7.72%

CCn1c(=O)c2cc(S(N)(=O)=O)ccc2n(CC)c1=O
cytotoxicity at 10 µM: -13.4%

CC(C)c1cc2c(s1)NC(c1ccccn1)NC2=O (centres undefined)
cytotoxicity at 10 µM: -0.378%

Fc1cccc(Cl)c1CNCCCOc1ccccn1
cytotoxicity at 10 µM: -3.33%

CCCC(=O)NCCCn1ncc2c(C)cccc21
cytotoxicity at 10 µM: 8.6%

CC(C)CNC(=O)c1nnsc1-c1ccccc1
cytotoxicity at 10 µM: 10.3%

COc1ccc(C2CN(c3cc(C)ncn3)CCN2C(C)=O)cc1 (centres undefined)
cytotoxicity at 10 µM: 0.23%

CNC(=O)c1ccc(C2CN(Cc3ccc(F)cc3)CCO2)nc1 (centres undefined)
cytotoxicity at 10 µM: -0.378%

CC(C)c1nc(O)c2nnn(C[C@H]3CCCN(Cc4cccs4)C3)c2n1
cytotoxicity at 10 µM: 10.8%

COc1ccc(N2CCN(C(=O)OC(C)(C)C)C(C(=O)O)C2)cc1 (centres undefined)
cytotoxicity at 10 µM: -0.318%

CC(=O)N1CCC(c2ccnc(Nc3cc(C(F)(F)F)ccn3)n2)C1 (centres undefined)
cytotoxicity at 10 µM: 11%

COCC(=O)N1CC(c2csc(NC(C)=O)n2)C1
cytotoxicity at 10 µM: -8.8%

CC1(C(=O)N2CCOCC2)CN(Cc2cccnc2)CCO1 (centres undefined)
cytotoxicity at 10 µM: -9%

Cc1c(C(=O)N2CCCC(n3nnc4cc(F)ccc43)C2)cnn1C (centres undefined)
cytotoxicity at 10 µM: -18.3%

Cc1cn[nH]c1C1CCCCN1C(=O)CCc1ccc(F)cc1 (centres undefined)
cytotoxicity at 10 µM: 1.52%

COC(=O)CC(NC(=O)c1cccc(N2CCCC2=O)c1)C(=O)OC (centres undefined)
cytotoxicity at 10 µM: -55.6%

CC1CCN(C(=O)c2cn(-c3ccc(C(F)(F)F)cn3)nn2)CC1
cytotoxicity at 10 µM: -53.1%

CC(C)N(C)C(=O)C1CSCN1S(=O)(=O)c1ccccc1F (centres undefined)
cytotoxicity at 10 µM: 8.65%

CCOCCN1CCN(c2ccc(C#N)cn2)CC1CC (centres undefined)
cytotoxicity at 10 µM: 1.02%

CCn1cnnc1CNS(=O)(=O)N1CCCC1c1ccc(C)o1 (centres undefined)
cytotoxicity at 10 µM: -144%

Cc1ccc(NC(=O)NCC2CCS(=O)(=O)C2)cc1Cl (centres undefined)
cytotoxicity at 10 µM: 6.93%

CCN(CC)c1ccc(CNC(=O)N2CCC(C#N)CC2)cc1
cytotoxicity at 10 µM: -11.4%

COCCS(=O)(=O)NCc1ccc(N(C)C)c(C)c1
cytotoxicity at 10 µM: -8.35%

CC(C)c1csc(C(=O)N(C)c2ccc(Br)cn2)n1
cytotoxicity at 10 µM: 3.33%

COc1cc(C)ccc1OCCC(=O)N1CCC(N2CC=CC2)C1 (centres undefined)
cytotoxicity at 10 µM: 6.99%

Cn1cc(C(=O)N2CCCC2c2ccc3c(c2)OCO3)ccc1=O (centres undefined)
cytotoxicity at 10 µM: -14.8%

CCOCCCC(=O)NCc1ccnc(N2CCN(C)CC2)c1
cytotoxicity at 10 µM: -10.9%

CCN(Cc1ccco1)C(C)c1nc(C(C)(C)C)no1 (centres undefined)
cytotoxicity at 10 µM: 0.623%

CNS(=O)(=O)CC(=O)N1CCCc2cc(Br)ccc21
cytotoxicity at 10 µM: -12.5%

CC(C)(C(=O)NCCCC(N)=O)c1cccc(Br)c1
cytotoxicity at 10 µM: 4.23%

O=C(Nc1cccc(F)c1)C1CCN(Cc2noc(C3CC3)n2)CC1
cytotoxicity at 10 µM: 13.2%

CCn1cc(S(=O)(=O)NCC(OC)c2ccccc2)cn1 (centres undefined)
cytotoxicity at 10 µM: 1.64%

Fc1cccnc1N1CCCC(c2nccs2)C1 (centres undefined)
cytotoxicity at 10 µM: 1.48%

CCc1nccn1C1CCCN(C(=O)c2ccn(C)c(=O)c2)C1 (centres undefined)
cytotoxicity at 10 µM: 17%

CCCS(=O)(=O)N1CCC(NC(=O)c2cc(CC)c(C)s2)CC1
cytotoxicity at 10 µM: -4.61%

Cc1ccc(NC(=O)Cc2c(C)nc3c(c2C)c(=O)[nH]n3C)cc1F
cytotoxicity at 10 µM: 6.87%

N#Cc1cccc(OCCN2CCCC2C(=O)NCC(F)(F)F)c1 (centres undefined)
cytotoxicity at 10 µM: -5.88%

CN(C(=O)CN1CCCC1c1cnn(C)c1)C(C)(C)C#N (centres undefined)
cytotoxicity at 10 µM: -1.37%

CCOCC(=O)N1CC(=O)Nc2cc(Br)ccc21
cytotoxicity at 10 µM: 8.09%

CCSc1ccc(C(C)NC(=O)CCS(C)(=O)=O)cc1 (centres undefined)
cytotoxicity at 10 µM: 2.18%

CC(C)N(Cc1cccnc1)C(=O)CSc1ccc(C#N)cc1
cytotoxicity at 10 µM: 3.18%

O=C(NCc1cccnc1N1CCCCC1)c1ccc2cc[nH]c2c1
cytotoxicity at 10 µM: 4.1%

CC(Nc1ccc(CCN2CCOCC2)cc1)C(=O)N(C)CCC#N (centres undefined)
cytotoxicity at 10 µM: -8.93%

O=S(=O)(CC1CCOCC1)NCc1ccnc(O)c1
cytotoxicity at 10 µM: -5.47%

CCOC(C)c1noc(CN(C)C(=O)c2cc3ccccn3c2)n1 (centres undefined)
cytotoxicity at 10 µM: 7.17%

CS(=O)(=O)NCC(=O)NC1CCc2nccn2C1 (centres undefined)
cytotoxicity at 10 µM: 16.2%

Cn1cccc1C1CCCN1C(=O)NCCCn1cccn1 (centres undefined)
cytotoxicity at 10 µM: 19.2%

C[C@H](NS(C)(=O)=O)C(=O)NCc1cc(-c2ccco2)n[nH]1
cytotoxicity at 10 µM: -8.27%

CC(C)CNc1nccc(-c2cnc3sc(Cl)cn3c2=O)n1
cytotoxicity at 10 µM: -0.723%

COCC(C)NCc1ccc2[nH]c(C)c(C)c2c1 (centres undefined)
cytotoxicity at 10 µM: -3.06%

CSc1ccccc1C(=O)N(C)C1CCCN(CCc2ccccc2)C1 (centres undefined)
cytotoxicity at 10 µM: -8.52%

CCn1cc(CN2CCC3(CC2)c2ccccc2CC3O)cn1 (centres undefined)
cytotoxicity at 10 µM: 5.54%

Cc1ccc(N2CCN(C(=O)CCc3ccc(O)cc3)CC2=O)cc1
cytotoxicity at 10 µM: -2.36%

COc1cc(N2CCCC(c3nccn3Cc3cccnc3)C2)ncn1 (centres undefined)
cytotoxicity at 10 µM: -1.86%

Cc1[nH]ccc1C(=O)N1CCCC(c2ccc(C(=O)O)cc2)C1 (centres undefined)
cytotoxicity at 10 µM: -0.591%

O=C1NCC2(CCCN(c3ncnc4c3CCC4)CC2)O1 (centres undefined)
cytotoxicity at 10 µM: -0.718%

CCCS(=O)(=O)N1CCCC(c2cccc(C(=O)O)c2)C1 (centres undefined)
cytotoxicity at 10 µM: 6.09%

Cc1cccc(Cn2cc(C)c(N)n2)c1
cytotoxicity at 10 µM: -4.14%

CNc1cncc(C2CCCN2Cc2c[nH]cn2)n1 (centres undefined)
cytotoxicity at 10 µM: 0.192%

CC(=O)N(Cc1ncc(C(C)C)o1)C1CCN(Cc2cc(C)on2)C1 (centres undefined)
cytotoxicity at 10 µM: -6.78%

COc1c(C)cnc(CN(C)C(=O)c2ccccc2F)c1C
cytotoxicity at 10 µM: -9.11%

Cc1cnn(CCNCCCOc2ccccc2)c1
cytotoxicity at 10 µM: -11.8%

COc1ccc(C(=O)NS(=O)(=O)c2ccc(C#N)cc2C(F)(F)F)cc1
cytotoxicity at 10 µM: -10.5%

O=C(NCc1cc[nH]n1)NCC(O)c1ccc(F)cc1F (centres undefined)
cytotoxicity at 10 µM: 1.78%

CC(=O)N1CCCN(C(=O)NCCc2cc(Cl)cc(Cl)c2)CC1
cytotoxicity at 10 µM: 4.55%

Cc1ccc(N2CCCC(NCC(=O)Nc3cc(C)no3)C2)nn1 (centres undefined)
cytotoxicity at 10 µM: 3.61%

CCNC(c1cccnc1)c1cc(C)cc(C)c1 (centres undefined)
cytotoxicity at 10 µM: 2.77%

O=C(CCc1ccccc1)N1CCC(N2CCNC2=O)CC1
cytotoxicity at 10 µM: 5.49%

CC(C)c1ccsc1C(=O)N1CCCN(Cc2cscn2)CC1
cytotoxicity at 10 µM: 4.07%

CCN(CC)C(=O)C1CCC2(CCNCC2)CO1 (centres undefined)
cytotoxicity at 10 µM: -146%

CC(=O)N1CCN(Cc2nccs2)CC2(CC(=O)N(C)C2)C1 (centres undefined)
cytotoxicity at 10 µM: 3.03%

O=C(CN1CC(c2nc(Cc3ccccc3)no2)C1)NCC1CCCO1 (centres undefined)
cytotoxicity at 10 µM: -6.06%

O=C(NCC1CCOCC1)[C@@H]1C[C@@H]2CCN(Cc3ccco3)C[C@H]2O1
cytotoxicity at 10 µM: -8.09%

CCCNCc1cn(C)nc1-c1cccnc1
cytotoxicity at 10 µM: 6.36%

CC(C)NC(=O)N1CCOC2(CCCN(c3ncccc3F)C2)C1 (centres undefined)
cytotoxicity at 10 µM: -4.45%

COCC1Cn2nnc(-c3cnn(C)c3)c2CN1Cc1cccs1 (centres undefined)
cytotoxicity at 10 µM: 6.24%

Cc1cnc(N2CC[C@H]3[C@@H]2CCC(=O)N3c2ccccc2)nc1
cytotoxicity at 10 µM: 4.15%
